A value given as a limit tells only on which side of the number the result lay.

This is an account of results in ChEMBL document CHEMBL1157775, “Novel hexahydropyrrolo[3,4-c]pyrrole CCR5 antagonists” (Bioorg Med Chem Lett, 2010).

In series [1] the target is C-C chemokine receptor type 5 (Homo sapiens, UniProt P51681). The series can be described thus: Binding affinity at CCR5 receptor by radiolabeled RANTES binding assay.
The subject of series [2] is Human immunodeficiency virus 1. The series can be described thus: Antiviral activity against HIV1 NL4-3 infected in human JC53-BL cells assessed as luciferase activity after 3 days post infection. In kind it is functional, organism-based. Particulars: Human immunodeficiency virus 1, NL4-3, JC53BL, 72 h. In a few lines: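 Pseudotyped virus in culture supernatant was harvested after 2 days. It was used to infect JC53-BL reporter cells. Luciferase reporter activity was read 3 days post-infection. IC50 in nM is reported as the mean of two experiments.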

A short description of series [3]: Intrinsic clearance in rat liver microsomes assessed per mg of protein. In kind it is ADME, Microsome. An outline of the steps:
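Rat liver microsomes. Intrinsic clearance is expressed per mg protein. Values ≥90 µl/min were taken as high clearance.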
For orientation: Liver microsomes are vesicles of endoplasmic reticulum, rich in cytochrome P450 enzymes.

Series [4] is described as follows: Intrinsic clearance in human liver microsomes assessed per mg of protein. In kind it is ADME, Microsome. An outline of the steps:
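Human liver microsomes. Intrinsic clearance is expressed as µl/min/mg protein.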

The nature of series [5]: Permeability from apical to basolateral side of human Caco-2 cells after 21 days. The format is ADME, cell-based. The following applies: read-out: permeability. (In general: Caco-2 monolayers are a common model of the intestinal barrier.)
In a further series the test system is Caco-2. The series can be described thus: Efflux ratio of permeability from basolateral to apical over apical to basolateral side in human Caco-2 cells after 21 days. Particulars: caco-2, 504 h.
Series [6] is described as follows: AUC in rat at 10 mg/kg, po. In kind it is ADME, organism-based. On the set-up: dose 10 mg/kg, route oral. The following applies: plasma. In a few lines: (§1)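 Rat PK. Single IV dose of 1 mg/kg and oral dose of 10 mg/kg. Oral AUC (ng·h/mL) and %F were derived from the PO arm. Clearance (mL/min/kg) was taken from the IV arm.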
A short description of series [7]: Oral bioavailability in rat at 10 mg/kg. Particulars: in vivo. In kind it is ADME, organism-based. An outline of the steps: as §1
The nature of series [8]: Clearance in dog at 1 mg/kg, iv. On the set-up: dose 1 mg/kg, route intravenous. The following applies: in vivo. In kind it is ADME, organism-based, Canis lupus familiaris. An outline of the steps:
(§2)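 Dog PK. Single IV dose of 1 mg/kg, then an oral dose of 10 mg/kg; one case used 1 mg/kg both IV and PO. AUC and %F were determined after the oral dose. Clearance (ml/min/kg) was determined from the IV dose.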

Series [9] is described as follows: Intrinsic clearance in dog liver microsomes assessed per mg of protein. In kind it is ADME, Canis lupus familiaris, Microsome.
Series [10] is described as follows: Clearance in rat at 1 mg/kg, iv. The following applies: in vivo. Details: dose 1 mg/kg, route intravenous. In kind it is ADME, organism-based. In a few lines: as §1
A short description of series [11]: AUC in dog at 10 mg/kg, po. In kind it is ADME, organism-based, Canis lupus familiaris. On the set-up: dose 10 mg/kg, route oral. The following applies: plasma. An outline of the steps: as §2
The nature of series [12]: Oral bioavailability in dog at 10 mg/kg. In kind it is ADME, organism-based, Canis lupus familiaris. The following applies: in vivo. An outline of the steps: as §2

Chain of C-C chemokine receptor type 5 (P51681 whole entry): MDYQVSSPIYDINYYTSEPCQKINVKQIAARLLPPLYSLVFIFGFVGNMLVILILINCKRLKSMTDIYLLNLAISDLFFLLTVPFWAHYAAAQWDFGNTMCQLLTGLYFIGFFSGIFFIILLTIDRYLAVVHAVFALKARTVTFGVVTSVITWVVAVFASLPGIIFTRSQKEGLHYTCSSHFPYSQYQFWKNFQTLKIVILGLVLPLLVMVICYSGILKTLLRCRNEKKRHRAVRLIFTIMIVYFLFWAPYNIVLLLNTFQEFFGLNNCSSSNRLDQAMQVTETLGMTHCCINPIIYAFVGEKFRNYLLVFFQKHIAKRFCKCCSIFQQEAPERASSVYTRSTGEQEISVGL

For `Cc1cccc(C)c1C(=O)N1C[C@H]2CN(CC[C@H](NC(=O)C3CCOC3)c3ccccc3)C[C@H]2C1` (some centres undefined), the IC50 (commonly the concentration that inhibits the measured activity by half) in series [1] worked out at 0.015 µM; in series [2] it was 0.101 µM.
`Cc1cccc(C)c1C(=O)N1C[C@H]2CN(CC[C@H](NC(=O)C3CCCCC3)c3ccccc3)C[C@H]2C1`: the IC50 turned out to be 0.003 µM in series [1] and 0.03 µM in series [2].
Turning to `Cc1ncnc(C)c1C(=O)N1C[C@H]2CN(CC[C@H](NC(=O)CC3CCC(F)(F)CC3)c3cccc(F)c3)C[C@H]2C1`, the IC50 in series [1] is 0.012 µM; in series [2] it was 0.0011 µM. The microsomal CLint (usually the rate of metabolic loss divided by the concentration) in series [3] was determined as 24 µL/min/mg; in series [4] it was 113 µL/min/mg.
On to `Cc1noc(C)c1C(=O)N1C[C@H]2CN(CC[C@H](NC(=O)C3CCCC3)c3ccccc3)C[C@H]2C1`, for which the IC50 is 0.019 µM in series [1] and 0.545 µM in series [2].
With `Cc1cccc(Cl)c1C(=O)N1C[C@H]2CN(CC[C@H](NC(=O)C3CCCC3)c3ccccc3)C[C@H]2C1`, the results for the IC50 in [1] and in series [2] were 0.009 µM and 0.003 µM, respectively. In addition, the microsomal CLint in series [4] amounted to 264 µL/min/mg.
With `Cc1cc(C#N)nc(C)c1C(=O)N1C[C@H]2CN(CC[C@H](NC(=O)C3CCCC3)c3ccccc3)C[C@H]2C1`, the half-inhibitory concentration (IC50) in [1] turned out to be 0.012 µM. Also, the microsomal CLint in [3] is 144 µL/min/mg; in series [4], 227 µL/min/mg. For the same molecule, in series [5], the Papp A→B was found to be 3 ×10⁻⁶ cm/s.
Take `Cc1cccc(C)c1C(=O)N1C[C@H]2CN(CC[C@H](NC(=O)C(C)C)c3ccccc3)C[C@H]2C1`: the IC50 in series [1] stood at 0.011 µM; in [2], 0.1 µM.
Consider `Cc1ncnc(C)c1C(=O)N1C[C@H]2CN(CC[C@H](NC(=O)CC3CC(F)(F)C3)c3cccc(C#N)c3)C[C@H]2C1`, for which the IC50 was 0.034 µM in series [1] and 0.203 µM in [2]. Besides, the microsomal CLint worked out at 31 µL/min/mg in series [3] and 30 µL/min/mg in series [4].
For `Cc1ncnc(C)c1C(=O)N1C[C@H]2CN(CC[C@H](NC(=O)CC3CC(F)(F)C3)c3ccccc3)C[C@H]2C1` the same measures were 0.02 µM, 0.003 µM, 61 µL/min/mg and 60 µL/min/mg.
As to `CC(=O)N1C[C@H]2CN(CC[C@H](NC(=O)C3CCCC3)c3ccccc3)C[C@H]2C1`, the IC50 is 0.465 µM in [1] and more than 1 µM in [2].
Consider `Cc1cccc(C)c1C(=O)N1C[C@H]2CN(CC[C@H](NC(=O)c3ccccc3)c3ccccc3)C[C@H]2C1`, for which the half-maximal inhibitory concentration (IC50) in [1] was found to be 0.008 µM; in series [2], 0.124 µM.
For `Cc1cccc(C)c1C(=O)N1C[C@H]2CN(CC[C@H](NC(=O)c3ccoc3)c3ccccc3)C[C@H]2C1` the same measures were 0.018 µM and 0.085 µM.
Taken in the same sequence, the figures for `CCO/N=C(\c1ccc(Br)cc1)C1CCN(C2(C)CCN(C(=O)c3c(C)cccc3C)CC2)CC1` were 0.006 µM and 0.004 µM.
Take `Cc1cc(F)cc(C)c1C(=O)N1C[C@H]2CN(CC[C@H](NC(=O)C3CCCC3)c3ccccc3)C[C@H]2C1`: the half-inhibitory concentration (IC50) was found to be 0.006 µM in series [1] and 0.003 µM in series [2]. The values for the microsomal CLint in series [3] and in series [4] were 517 µL/min/mg and 236 µL/min/mg, respectively.
With `Cc1cc[n+]([O-])c(C)c1C(=O)N1C[C@H]2CN(CC[C@H](NC(=O)C3CCCC3)c3ccccc3)C[C@H]2C1`, the IC50 stood at 0.044 µM in [1] and 0.019 µM in [2]. For the same molecule, the intrinsic clearance (microsomal CLint) in series [3] came out at 12 µL/min/mg; in series [4] it was 6 µL/min/mg. Further, the Papp A→B in series [5] was 0.1 ×10⁻⁶ cm/s. For the same molecule, in the series on Caco-2, the Ratio was determined as 300.
Regarding `Cc1ncnc(C)c1C(=O)N1C[C@H]2CN(CC[C@H](NC(=O)CC3CCC(F)(F)CC3)c3ccccc3)C[C@H]2C1`, the AUC (in general, concentration integrated over time) in [6] came out at 215 ng·h/mL; in series [11], 4210 ng·h/mL. Moreover, the IC50 in series [1] was found to be 0.027 µM; in series [2], 0.006 µM. The results for the microsomal CLint in series [3], in series [4] and in series [9] were 46 µL/min/mg, 83 µL/min/mg and 30 µL/min/mg, respectively. Also, the bioavailability in [7] was 15%; in [12], 103%. In addition, the results for the clearance in series [8] and in series [10] were 44 mL/min/kg and 99 mL/min/kg, respectively.
For `Cc1cc(=O)[nH]c(C)c1C(=O)N1C[C@H]2CN(CC[C@H](NC(=O)C3CCCC3)c3ccccc3)C[C@H]2C1`, the figures for the half-inhibitory concentration (IC50) in series [1] and in [2] were 0.03 µM and 0.006 µM, respectively. The microsomal CLint in series [3] and in series [4] was 25 µL/min/mg each time. Further, the Papp A→B in series [5] amounted to 0.5 ×10⁻⁶ cm/s. In the series on Caco-2, the Ratio is given as 5.
As to `Cc1nnc(C(C)C)n1[C@H]1C[C@H]2CC[C@@H](C1)N2CC[C@H](NC(=O)C1CCC(F)(F)CC1)c1ccccc1` [MARAVIROC], in [2], the IC50 was found to be 0.003 µM.
Molecule `Cc1ncnc(C)c1C(=O)N1C[C@H]2CN(CC[C@H](NC(=O)C3CCCC3)c3ccccc3)C[C@H]2C1` came in with an exposure (AUC) in series [6] of 309 ng·h/mL. In series [1], this molecule registered an IC50 of 0.014 µM. For the same molecule, the microsomal CLint in series [3] turned out to be 51 µL/min/mg; in series [4] it was 35 µL/min/mg. Also, the Papp A→B in [5] came to 1.3 ×10⁻⁶ cm/s. Also, the bioavailability in series [7] was 17%. Further, the clearance – broadly, the rate of elimination divided by the concentration – in series [10] came to 131 mL/min/kg.
For `Cc1ncnc(C)c1C(=O)N1C[C@H]2CN(CC[C@H](NC(=O)CC3CC(F)(F)C3)c3cc(F)cc(F)c3)C[C@H]2C1`, the IC50 in series [1] is 0.03 µM; in series [2], 0.041 µM. In addition, the microsomal CLint in series [4] is 45 µL/min/mg.
For the molecule `Cc1cccc(C)c1C(=O)N1C[C@H]2CN(CC[C@H](NC(=O)C3CCC3)c3ccccc3)C[C@H]2C1`, the IC50 came out at 0.007 µM in [1] and 0.039 µM in series [2].
Turning to `CC(=O)N[C@@H](CCN1C[C@@H]2CN(C(=O)c3c(C)cccc3C)C[C@@H]2C1)c1ccccc1`, the half-inhibitory concentration (IC50) in series [1] worked out at 0.015 µM; in series [2] it was 0.132 µM.
In the case of `Cc1ccnc(C)c1C(=O)N1C[C@H]2CN(CC[C@H](NC(=O)C3CCCC3)c3ccccc3)C[C@H]2C1`, the AUC in series [6] is 65 ng·h/mL. In series [1], the IC50 came to 0.007 µM. Moreover, the microsomal CLint in series [3] was 89 µL/min/mg; in series [4], 67 µL/min/mg. Also, the Papp A→B in [5] was determined as 4 ×10⁻⁶ cm/s. Also, the bioavailability in series [7] was found to be 6.4%. Also, in series [10], the clearance amounted to 151 mL/min/kg.
In turn, `Cc1cccc(C)c1C(=O)N1C[C@H]2CN(CC[C@H](NC(=O)C3CCCC3)c3ccccc3)C[C@H]2C1` displayed an AUC in series [6] of 31 ng·h/mL. Besides, the figures for the IC50 in [1] and in series [2] were 0.006 µM and 0.007 µM, respectively. The microsomal CLint is 322 µL/min/mg in series [3] and 256 µL/min/mg in series [4]. The Papp A→B in [5] was 4 ×10⁻⁶ cm/s. Also, the bioavailability in series [7] is 2.7%. The molecule also yielded a clearance in series [10] of 134 mL/min/kg. Also, the Ratio in the series on Caco-2 stood at 5.
Turning to `Cc1cccc(C)c1C(=O)N1C[C@H]2CN(CC[C@H](NC(=O)C3CCC(F)(F)CC3)c3ccccc3)C[C@H]2C1`, the IC50 came to 0.004 µM in [1] and 0.009 µM in series [2].
With `O=C(N[C@@H](CCN1C[C@@H]2CN(C(=O)c3c(Cl)cccc3Cl)C[C@@H]2C1)c1ccccc1)C1CCCC1`, the results for the IC50 in [1] and in series [2] were 0.014 µM and 0.092 µM, respectively. In [4], the microsomal CLint is 389 µL/min/mg.
As for `COc1cc(C)c(C(=O)N2C[C@H]3CN(CC[C@H](NC(=O)C4CCCC4)c4ccccc4)C[C@H]3C2)c(C)c1`, the IC50 in series [1] was found to be 0.026 µM; in [2], 0.0004 µM. Moreover, the microsomal CLint in series [3] amounted to 236 µL/min/mg; in series [4], 241 µL/min/mg. Moreover, the Papp A→B in [5] was determined as 33 ×10⁻⁶ cm/s. Besides, the Ratio in the series with Caco-2 was 2.
